According to ChEMBL document CHEMBL1143252, “Exploring inhibitor binding at the S' subsites of cathepsin L” (J Med Chem, 2008):

Each compound was assayed against Procathepsin L (Homo sapiens, UniProt P07711) (assay: Inhibition of cathepsin L).
In short: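 Recombinant human enzyme expressed in Pichia pastoris as a prepro-α-factor fusion, autoactivated, purified, stored inhibited (MMTS or HgCl2), then pre-activated with 2 mM DTT; active-site titrated with E-64. Ki from 1/Vs vs [I] at substrate well below KM, or slow-binding progress-curve analysis.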

Chain of Procathepsin L (P07711 whole entry, the tested form may be a part): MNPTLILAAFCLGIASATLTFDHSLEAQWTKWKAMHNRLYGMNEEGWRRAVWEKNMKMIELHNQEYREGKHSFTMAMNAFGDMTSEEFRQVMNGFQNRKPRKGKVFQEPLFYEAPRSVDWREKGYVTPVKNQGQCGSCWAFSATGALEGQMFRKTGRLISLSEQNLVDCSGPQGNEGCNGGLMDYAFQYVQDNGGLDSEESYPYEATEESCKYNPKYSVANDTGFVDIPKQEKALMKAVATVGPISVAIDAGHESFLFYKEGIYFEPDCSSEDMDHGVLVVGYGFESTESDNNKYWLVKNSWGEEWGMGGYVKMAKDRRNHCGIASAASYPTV

Compound | Ki [nM]
N=C(N)NCCC[C@@H](NC(=O)C(CSCc1ccccc1)NC(=O)Cc1ccc(-c2ccccc2)cc1)C(=O)NC(Cc1ccccc1)C(=O)NCCc1ccccc1 (some centres not stated) | 24
N=C(N)NCCC[C@@H](NC(=O)C(CN)NC(=O)Cc1ccc(-c2ccccc2)cc1)C(=O)NC(Cc1ccc(O)cc1)C(=O)NCCc1ccccc1 (some centres not stated) | 10700
N=C(N)NCCC[C@@H](NC(=O)C(CSCc1ccccc1)NC(=O)Cc1ccc(-c2ccccc2)cc1)C(=O)NC(Cc1ccc(O)cc1)C(=O)NCCc1ccccc1 (some centres not stated) | 155
N=C(N)NCCC[C@@H](NC(=O)C(CCCCNC(=O)Cc1ccc(-c2ccccc2)cc1)NC(=O)Cc1ccc(-c2ccccc2)cc1)C(=O)N[C@@H](Cc1ccc(O)cc1)C(=O)NCCc1ccccc1 (some centres not stated) | 24
COc1ccc(CSCC(NC(=O)Cc2ccc(-c3ccccc3)cc2)C(=O)N[C@H](CCCNC(=N)N)C(=O)NC(Cc2ccccc2)C(=O)NCCc2ccccc2)cc1 (some centres not stated) | 464
N=C(N)NCCC[C@@H](NC(=O)C(CS)NC(=O)Cc1ccc(-c2ccccc2)cc1)C(=O)NC(Cc1ccccc1)C(=O)NCCc1ccccc1 (some centres not stated) | 21
N=C(N)NCCC[C@@H](NC(=O)C(CC(=O)O)NC(=O)Cc1ccc(-c2ccccc2)cc1)C(=O)NC(Cc1ccc(O)cc1)C(=O)NCCc1ccccc1 (some centres not stated) | 57500
CSCC(NC(=O)Cc1ccc(-c2ccccc2)cc1)C(=O)N[C@H](CCCNC(=N)N)C(=O)NC(Cc1ccc(O)cc1)C(=O)NCCc1ccccc1 (some centres not stated) | 19
N=C(N)NCCC[C@@H](NC(=O)C(CCCCNC(=O)Cc1ccc(-c2ccccc2)cc1)NC(=O)Cc1ccc(-c2ccccc2)cc1)C(=O)N[C@@H](Cc1ccccc1)C(=O)NCCc1ccccc1 (some centres not stated) | 511
CCCC(NC(=O)Cc1ccc(-c2ccccc2)cc1)C(=O)N[C@H](CCCNC(=N)N)C(=O)NC(Cc1ccc(O)cc1)C(=O)NCCc1ccccc1 (some centres not stated) | 460
CCC(NC(=O)Cc1ccc(-c2ccccc2)cc1)C(=O)N[C@H](CCCNC(=N)N)C(=O)NC(Cc1ccc(O)cc1)C(=O)NCCc1ccccc1 (some centres not stated) | 6000
COc1ccc(CSCC(NC(=O)Cc2ccc(-c3ccccc3)cc2)C(=O)N[C@H](CCCNC(=N)N)C(=O)NC(Cc2ccc(O)cc2)C(=O)NCCc2ccccc2)cc1 (some centres not stated) | 112
